Experimental data: article PMC3944097 (ACS chemical biology, 2013)

Legend:
[1] = biological target: MMP-13 (Homo sapiens, UniProt P45452); assay: LC/MS analysis of probe fragmentation on incubation with MMP-13; assay type: biochemical; settings: for metabolites found after incubation with MMP-13: 2 h incubation with MMP-13, LC/MS
Outline: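 Test compound (1 μM) incubated with MMP-13 catalytic domain (40 nM) at 37 °C in 50 mM Tris, 10 mM CaCl2, 150 mM NaCl, 0.05% Brij35, pH 7.8. Aliquots were taken every 10 min to 60 min, then every 20 min to 120 min. Each was quenched with an equal volume of acetonitrile containing 10% HCOOH. Fragments were identified by UPLC–Q-Tof LC–MS.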

[2] = assay type: in vivo, mice; settings: for half-life: mouse, iv
Outline: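 Female athymic nude mice bore SCC-7 tumours, grown from 1 × 10^6 cells injected subcutaneously into the right front flank and used at ~300 mm3. Probe was given intravenously via the tail vein. Blood was sampled at 1, 5, 15, 30, 45 and 60 min. Intact probe and the Met1/Met2 fragments were measured by HPLC–QTRAP LC–MS using a single MRM transition, with triplicate injections.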

[3] = LC/MS identification of parent probe, Met1 and Met2 in tumor, plasma and liver; assay type: in vivo, mice; settings: 60 min after probe injection; for species detected in liver: liver homogenate; for species detected in liver / parent probe in plasma: LC/MS; for species detected in SCC-7 tumor: tumor homogenate, high sensitivity LC/MS
Outline: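 Female athymic nude mice bore subcutaneous SCC-7 tumours (~300 mm3) and received probe intravenously via the tail vein. At 60 min, plasma, tumour and liver were collected. Tissues were weighed, stored in liquid nitrogen and homogenised in H2O/acetonitrile 50/50 containing 10% HCOOH. After pellet removal, extracts were lyophilised and redissolved in the same solvent. High-sensitivity LC–MS then screened for parent probe, Met1 and Met2.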

[4] = system: different MMPs; assay: Specificity and selectivity of probes to MMP enzymes; assay type: biochemical; settings: fluorescence activation by MMP enzymes (Figure 2a)
[5] = system: catalytic domain of MMP-13; assay: reaction buffer; settings: 37 °C, up to 120 min

Row | Compound | metabolites found after incubation with MMP-13 [1] | Met1/Met2 ratio in blood ([2]; mice, i.v., blood samples at 1, 5, 15, 30, 45 and 60 min p.i., LC/MS) | half-life ([2]; blood) [min] | species detected in liver [3] | parent probe in plasma [3] | species detected in SCC-7 tumor [3] | enzyme specificity and selectivity over different MMPs [4] | intact probe in blood samples at 45 min after injection ([2]; mice, i.v., blood, LC/MS) | further cleavage of metabolite by MMP-13 ([1]; incubation with MMP-13, LC/MS, late time points) | cleaved bond [5]
1 | CCN(CC)c1ccc2nc3ccc(N=Nc4ccc(N(C)CCCC(=O)NCCCC[C@@H](NC(=O)CNC(=O)[C@H](CCCNC(=N)N)NC(=O)[C@@H](NC(=O)CNC(=O)[C@H](CC(C)C)NC(=O)[C@@H]5CCCN5C(=O)CNC(=O)CCCCC[N+]5=C(C=CC=CC=C6N(CC)c7ccc8c(S(=O)(=O)[O-])cc(S(=O)(=O)O)cc8c7C6(C)C)C(C)(C)c6c5ccc5c(S(=O)(=O)[O-])cc(S(=O)(=O)O)cc65)C(C)C)C(=O)NCC(=O)NCC(=O)NCCOCCOCCOCCOCCOCCOCCOCCOCCOCCOCCOCCO)cc4)cc3[n+](-c3ccccc3)c2c1 [D-MMP-P12] | only the MMP specific metabolite Met1 but not Met2 was found | much higher than that of L-MMP-P12 at all the time points examined | 29.8 ± 0.45 | only Met2 fragment could be detected | still detectable after 1 h | parent D-MMP-P12 probe, Met1 and Met2 were all detectable | very similar enzyme specificity and selectivity with L-MMP-P12 |  |  | 
2 | CCN(CC)c1ccc2nc3ccc(N=Nc4ccc(N(C)CCCC(=O)NCCCC[C@H](NC(=O)CNC(=O)[C@H](CCCNC(=N)N)NC(=O)[C@@H](NC(=O)CNC(=O)[C@H](CC(C)C)NC(=O)[C@@H]5CCCN5C(=O)CNC(=O)CCCCC[N+]5=C(C=CC=CC=C6N(CC)c7ccc8c(S(=O)(=O)[O-])cc(S(=O)(=O)O)cc8c7C6(C)C)C(C)(C)c6c5ccc5c(S(=O)(=O)[O-])cc(S(=O)(=O)O)cc65)C(C)C)C(=O)NCC(=O)NCC(=O)NCCOCCOCCOCCOCCOCCOCCOCCOCCOCCOCCOCCO)cc4)cc3[n+](-c3ccccc3)c2c1 [L-MMP-P12] | two major fragments |  | 7.81 ± 0.25 | only Met2 fragment could be detected | very little L-MMP-P12 was found | only Met2 was detected while no parent probe or Met1 was found |  | almost no intact L-MMP-P12 can be detected |  | 
3 | Cy5.5-GPLGVR [Met2] |  |  |  |  |  |  |  |  | can be further cut by MMP-13 to form Met1 | 
4 | GPLGVRGKGG |  |  |  |  |  |  |  |  |  | Gly4-Val5, major
